Assay results published in ChEMBL document CHEMBL3525935, “Inhibition of P-glycoprotein leads to improved oral bioavailability of compound K, an anticancer metabolite of red ginseng extract produced by gut microflora” (Drug Metab Dispos, 2012).
Active and inactive are the calls of the source. No cut-off for these calls is given here.

Key:
[1] = system: LM1; experiment: Cytotoxicity against mouse LM1 cells assessed as cell growth inhibition upto 100 uM after 48 hrs by MTT assay; assay type: functional, cell-based
Procedure, shortened: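 LM1 cells, a metastatic line derived from A/J mice, grown in DMEM with 10% FBS, 2 mM glutamine, penicillin/streptomycin and 1% nonessential amino acids. Seeded at 5×10^3 cells/well in 96-well plates, fed daily, and used 2–3 days after seeding.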

[2] = Efflux ratio of permeability from basolateral to apical side over apical to basolateral side in human Caco2 cells; conditions: Caco-2
[3] = system: MDR1; experiment: Efflux ratio of permeability from basolateral to apical side over apical to basolateral side in MDCK2-MDR1 cells at 2 uM; assay type: ADME, cell-based, Canis lupus familiaris; conditions: dog, MDCK-MDR1
Procedure, shortened: (§1)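 Monolayers of Caco-2 (TC7; TEER >445 Ω/cm² for quality control), parental MDCKII, or MDR1-MDCKII cells. Bidirectional transport of 2 μM substrate in HBSS, pH 7.4 on both sides. Outputs were Pa-b, Pb-a and efflux ratio Pb-a/Pa-b, plus mass-balance recovery. Intracellular amount was measured at the end of transport and normalised to lysate protein (BCA). Three independent experiments.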

[4] = system: MDR1; experiment: Permeability across apical to basolateral side in MDCK2-MDR1 cells at 2 uM; assay type: ADME, cell-based, Canis lupus familiaris, MDCK-II; conditions: dog, MDCK-MDR1; read-out: permeability; procedure, shortened: as §1
[5] = Permeability across apical to basolateral side in human Caco2 cells; conditions: Caco-2
[6] = Mean residence time (infinity) in wildtype FVB mouse at 10 mg/kg, po; assay type: ADME, organism-based; set-up: dose 10 mg/kg, route oral; conditions: in vivo
Procedure, shortened: (§2)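 Male mice aged 6–10 weeks, MDR1a/b knockout or wild-type FVB, fasted overnight. Single 10 mg/kg gavage dose in an oral suspending vehicle. Ten timed tail-snip blood samples (20–25 μl) were taken under isoflurane. Blood levels were measured by UPLC-MS; the standard curve spanned 19.5 nM–10 μM, with LLOQ 9.8 nM. Five mice per group; mean ± S.D.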

[7] = Permeability across apical to basolateral side in human Caco2 cells at 2 uM; assay type: ADME, cell-based; conditions: Caco-2, read-out: permeability; procedure, shortened: as §1
[8] = Cytotoxicity against mouse LM1 cells assessed as cell growth inhibition after 48 hrs by MTT assay; assay type: functional, cell-based; conditions: LM1, 48 h
[9] = system: MDR1; experiment: Drug recovery in MDCK2-MDR1 cells at 2 uM; assay type: ADME, cell-based, Canis lupus familiaris, MDCK-II; conditions: dog, MDCK-MDR1; read-out: Drug recovery; procedure, shortened: as §1
[10] = Half life in MDR1a/b(-/-) FVB mouse at 10 mg/kg, po; assay type: ADME, organism-based; set-up: dose 10 mg/kg, route oral; conditions: in vivo; procedure, shortened: as §2
[11] = Drug uptake in human Caco2 cells assessed as intracellular level measured per mg of protein at 2 uM; assay type: ADME, cell-based; conditions: caco-2, 2 µM; procedure, shortened: as §1
[12] = AUC (0 to infinity) in wildtype FVB mouse at 10 mg/kg, po; assay type: ADME, organism-based; set-up: time infinity, dose 10 mg/kg, route oral; conditions: plasma; procedure, shortened: as §2
[13] = AUC (0 to infinity) in MDR1a/b(-/-) FVB mouse at 10 mg/kg, po; assay type: ADME, organism-based; set-up: time infinity, dose 10 mg/kg, route oral; conditions: plasma; procedure, shortened: as §2
[14] = Tmax in MDR1a/b(-/-) FVB mouse at 10 mg/kg, po; assay type: ADME, organism-based; set-up: dose 10 mg/kg, route oral; conditions: in vivo; procedure, shortened: as §2
[15] = Efflux ratio of permeability from basolateral to apical side over apical to basolateral side in human Caco2 cells at 2 uM; assay type: ADME, cell-based; conditions: Caco-2; procedure, shortened: as §1
[16] = Drug elimination rate in MDR1a/b(-/-) FVB mouse at 10 mg/kg, po; assay type: ADME, organism-based; set-up: dose 10 mg/kg, route oral; conditions: in vivo; procedure, shortened: as §2
[17] = Cmax in wildtype FVB mouse at 10 mg/kg, po; assay type: ADME, organism-based; set-up: dose 10 mg/kg, route oral; conditions: in vivo; procedure, shortened: as §2
[18] = Mean residence time (infinity) in MDR1a/b(-/-) FVB mouse at 10 mg/kg, po; assay type: ADME, organism-based; set-up: dose 10 mg/kg, route oral; conditions: in vivo; procedure, shortened: as §2
[19] = Drug uptake in MDCK2-MDR1 cells assessed as intracellular level measured per mg of protein at 2 uM; assay type: ADME, cell-based, Canis lupus familiaris; conditions: dog, mdck-ii; procedure, shortened: as §1
[20] = AUC (0 to time) in wildtype FVB mouse at 10 mg/kg, po; assay type: ADME, organism-based; set-up: dose 10 mg/kg, route oral; conditions: plasma; procedure, shortened: as §2
[21] = Half life in wildtype FVB mouse at 10 mg/kg, po; assay type: ADME, organism-based; set-up: dose 10 mg/kg, route oral; conditions: in vivo; procedure, shortened: as §2
[22] = Drug recovery in MDCK2 cells at 2 uM; assay type: ADME, cell-based, Canis lupus familiaris, MDCK-II; conditions: dog, MDCK; read-out: Drug recovery; procedure, shortened: as §1
[23] = Drug recovery in human Caco2 cells at 2 uM; assay type: ADME, cell-based; conditions: Caco-2, read-out: Drug recovery; procedure, shortened: as §1
[24] = Oral bioavailability in rat; assay type: ADME, organism-based; conditions: in vivo
[25] = AUC (0 to time) in MDR1a/b(-/-) FVB mouse at 10 mg/kg, po; assay type: ADME, organism-based; set-up: dose 10 mg/kg, route oral; conditions: plasma; procedure, shortened: as §2
[26] = Permeability across basolateral to apical side in human Caco2 cells at 2 uM; assay type: ADME, cell-based; conditions: Caco-2, read-out: permeability; procedure, shortened: as §1
[27] = Drug uptake in human Caco2 cells assessed as intracellular level measured per mg of protein at 2 uM in presence of 50 uM verapamil P-gp inhibitor; assay type: ADME, cell-based; conditions: caco-2, 2 µM
Procedure, shortened: (§3)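 Caco-2 (TC7) monolayers, 2 μM substrate transported in HBSS at pH 7.4. Cyclosporine A (20 μM) or verapamil (50 μM) was added to the apical side. Intracellular amount was measured at the end of transport and normalised to lysate protein (BCA), in nmol/mg. Three independent experiments.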

[28] = Permeability across basolateral to apical side in MDCK2 cells at 2 uM; assay type: ADME, cell-based, Canis lupus familiaris, MDCK-II; conditions: dog, MDCK; read-out: permeability; procedure, shortened: as §1
[29] = Efflux ratio of permeability from basolateral to apical side over apical to basolateral side in MDCK2 cells at 2 uM; assay type: ADME, cell-based, Canis lupus familiaris, MDCK-II; conditions: dog, MDCK; procedure, shortened: as §1
[30] = Tmax in wildtype FVB mouse at 10 mg/kg, po; assay type: ADME, organism-based; set-up: dose 10 mg/kg, route oral; conditions: in vivo; procedure, shortened: as §2
[31] = Cmax in MDR1a/b(-/-) FVB mouse at 10 mg/kg, po; assay type: ADME, organism-based; set-up: dose 10 mg/kg, route oral; conditions: in vivo; procedure, shortened: as §2
[32] = Drug uptake in human Caco2 cells assessed as intracellular level measured per mg of protein at 2 uM in presence of 20 uM cyclosporine A P-gp inhibitor; assay type: ADME, cell-based; conditions: caco-2, 2 µM; procedure, shortened: as §3
[33] = Drug elimination rate in wildtype FVB mouse at 10 mg/kg, po; assay type: ADME, organism-based; set-up: dose 10 mg/kg, route oral; conditions: in vivo; procedure, shortened: as §2
[34] = Permeability across apical to basolateral side in MDCK2 cells at 2 uM; assay type: ADME, cell-based, Canis lupus familiaris, MDCK-II; conditions: dog, MDCK; read-out: permeability; procedure, shortened: as §1
[35] = system: MDR1; experiment: Permeability across basolateral to apical side in MDCK2-MDR1 cells at 2 uM; assay type: ADME, cell-based, Canis lupus familiaris, MDCK-II; conditions: dog, MDCK-MDR1; read-out: permeability; procedure, shortened: as §1
[36] = Drug uptake in MDCK2 cells assessed as intracellular level measured per mg of protein at 2 uM; assay type: ADME, cell-based, Canis lupus familiaris; conditions: dog, mdck-ii; procedure, shortened: as §1

With `CC(C)=CCC[C@](C)(O[C@@H]1O[C@H](CO)[C@@H](O)[C@H](O)[C@H]1O)[C@H]1CC[C@]2(C)[C@@H]1[C@H](O)C[C@@H]1[C@@]3(C)CC[C@H](O[C@@H]4O[C@H](CO)[C@@H](O)[C@H](O)[C@H]4O)C(C)(C)[C@@H]3CC[C@]12C` the “growth inhibition (GI)” value [1] was “inactive”.
Work on `C[C@H]1O[C@@H](O[C@H]2[C@@H](O)C[C@H](O[C@H]3[C@@H](O)C[C@H](O[C@H]4CC[C@@]5(C)[C@H](CC[C@@H]6[C@@H]5C[C@@H](O)[C@]5(C)[C@@H](C7=CC(=O)OC7)CC[C@]65O)C4)O[C@@H]3C)O[C@@H]2C)C[C@H](O)[C@@H]1O` [DIGOXIN] yielded an efflux ratio [2] of 21, an efflux ratio at 2 µM [3] of 64 and a Papp A→B at 2 µM [4] of 0.298 ×10⁻⁶ cm/s. It also gave a Papp A→B [5] of 1.48 ×10⁻⁶ cm/s.
`CC(C)=CCC[C@](C)(O[C@@H]1O[C@H](CO)[C@@H](O)[C@H](O)[C@H]1O)[C@H]1CC[C@]2(C)[C@@H]1[C@H](O)C[C@@H]1[C@@]3(C)CC[C@H](O)C(C)(C)[C@@H]3CC[C@]12C` gave an MRT inf [6] of 7.82 h, a Papp A→B at 2 µM [7] of 1.16 ×10⁻⁶ cm/s and an IC50 [8] of 18.4 µM. It also gave a recovery at 2 µM [9] of 85%, a half-life [10] of 18.7 h and a Drug uptake [11] of 0.01 nmol/mg. It also gave an AUC(0-inf) [12] of 0.75 µM·h, an AUC(0-inf) [13] of 17.6 µM·h and a Tmax [14] of 5.6 h. The efflux ratio at 2 µM [15] was 26.6, the k el [16] was 1.11e-05 s⁻¹ and the Cmax [17] was 130 nM. The efflux ratio at 2 µM [3] was 18.2, the MRT inf [18] was 30.7 h and the Drug uptake [19] was 0.08 nmol/mg. The Papp A→B at 2 µM [4] was 1.84 ×10⁻⁶ cm/s, the AUC [20] was 0.66 µM·h and the half-life [21] was 5.87 h. It also gave a recovery at 2 µM [22] of 85%, a recovery at 2 µM [23] of 85% and a bioavailability [24] of 5%. For the same compound, the AUC [25] was 7.7 µM·h, the Papp B→A at 2 µM [26] was 31 ×10⁻⁶ cm/s and the Drug uptake [27] was 0.5 nmol/mg. It also gave a Papp B→A at 2 µM [28] of 1.13 ×10⁻⁶ cm/s, an efflux ratio at 2 µM [29] of 1.8 and a Tmax [30] of 2.8 h. It also gave a Cmax [31] of 530 nM, a Drug uptake [32] of 0.15 nmol/mg and a k el [33] of 3.61e-05 s⁻¹. For the same compound, the Papp A→B at 2 µM [34] was 0.58 ×10⁻⁶ cm/s, the Papp B→A at 2 µM [35] was 33.6 ×10⁻⁶ cm/s and the Drug uptake [36] was 0.27 nmol/mg.
